# Most compounds without a hit are left out; they make up all but 1.9% or so of the library.
# UCH37 DUB inh – human UCH37 deubiquitinating enzyme inhibition. Q9Y5K5. purified proteasome/UCH37, Ub-AMC cleavage fluorescence. inhibition, % (test concentration not listed). 330,000 tested, 0.33% active. AID 588478;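 active = mean inhibition over replicate wells above about 20%, limit read from the data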;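 note: 0% = compound-free wells with enzyme and 100% = wells lacking proteasome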
# Target sequence (Q9Y5K5 whole entry, looked up): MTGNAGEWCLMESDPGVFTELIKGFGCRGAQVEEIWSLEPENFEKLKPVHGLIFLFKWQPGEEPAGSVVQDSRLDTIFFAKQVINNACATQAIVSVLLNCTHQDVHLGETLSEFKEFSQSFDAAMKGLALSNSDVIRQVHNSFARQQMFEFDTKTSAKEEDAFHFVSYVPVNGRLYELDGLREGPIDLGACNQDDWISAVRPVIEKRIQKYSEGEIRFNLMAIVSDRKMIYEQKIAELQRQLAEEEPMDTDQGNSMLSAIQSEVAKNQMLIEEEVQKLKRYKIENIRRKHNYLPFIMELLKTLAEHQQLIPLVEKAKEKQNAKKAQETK
#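 assay system = human UCH37 enzyme supplied as purified proteasome complex | amount = proteasome at 0.15 nM in the dispensed enzyme solution | schedule = 30 min compound-proteasome preincubation then 25 min substrate reaction, room temperature | measured by = fluorescence, ex 355 nm, em 460 nm | benchmarks = no-proteasome wells (full inhibition) and compound-free wells (no inhibition)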
# MsrA inhibitor – inhibitors of bovine MsrA; purified bovine MsrA, absorbance read-out; inhibition, % at 15.5 µM; 360,000 tested, 0.75% active; AID 651718;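 note: 0% = vehicle wells with enzyme and 100% = reference inhibitor wells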
# Vif inh – inhibitors of HIV Vif | HEK293T cells, Vif self-association by quenched fluorescence, imaging, 24 h | inhibition, % at 7.49 µM | 340,000 tested, 0.35% active; in the data active = inhibition above about 50%, passing the limit was not always enough
# bovine MsrA act – activates bovine MsrA enzyme. purified bovine MsrA, absorbance read-out. activation, % at 10.6 µM. 360,000 tested, 0.3% active; in the data active = activation above about 7.5%;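 note: 0% = vehicle and 100% = reference activator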
# Glyco luc inh – blocks N-linked glycosylation in D54 reporter cells; D54 ERlucT glycosylation luciferase reporter, 24 h; percent of 100 nM tunicamycin response; reporter increase, % at 12.5 µM; 360,000 tested, 0.23% active; AID 588692;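 active = mean luciferase reporter signal, scaled so untreated is 0 and the glycosylation-blocking control 100, at or above a set limit in every replicate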;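 note: luciferase carries N-glycosylation sites so blocking glycosylation raises the light; 0% = median of neutral control wells and 100% = median of 100 nM tunicamycin wells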
# aDG glyco up – alpha-DG glycosylation activation; Pro5-aDG cells, alpha-DG glycosylation AlphaScreen (IIH6); 0% Pro5, 100% B10-LARGE cell signal; activation, % at 10 µM; 360,000 tested, 0.22% active;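 active = activation of at least 8% versus controls, or a plate z-score of at least 8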;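 note: Pro5 are CHO cells carrying HIG-tagged alpha-DG that lacks glycosylation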
# MsrA conf – bovine MsrA inhibition, confirmed. shares compounds with MsrA inhibitor. purified bovine MsrA, absorbance read-out. inhibition, % at 15.5 µM. 2,300 tested, 41% active. AID 651822;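 note: coupled to thioredoxin reductase with NADPH and selenocystamine and DMSO as substrate; 0% = vehicle only and 100% = full effect of reference inhibitor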
# The depositor's hits bear a star; i = inactive; · = no result given. Cut-off read from the data, not from the text of the source, unless noted: active = inhibition above about 4.5%; inactive = the rest.
SMILES,UCH37 DUB inh,MsrA inhibitor,Vif inh,bovine MsrA act,Glyco luc inh,aDG glyco up,MsrA conf
CCCCc1nc(SCC(=O)N2CCCC2)c2c(=O)n(C)c(=O)n(C)c2n1,1,7.5*,2,-9,2,0,6.9*
Cc1cccc(-n2c(C)cc(C=C(C#N)C#N)c2C)c1,1,-1,8,-1,-1,0,·
CC(CC(=O)Nc1ccc(N(C)C)cc1)=NNC(=O)C(=O)NCc1ccccc1,2,·,·,·,·,·,·
COC(=O)c1cccc(N2CCCC2=O)c1,7,1,9,-5,1,0,·
NS(=O)(=O)c1ccc(N/N=C/c2cn(-c3ccccc3)nc2-c2cccs2)c([N+](=O)[O-])c1,·,2,33,-9,0,-1,·
Cc1nc2c(=O)n(C)c(=O)n(C)c2nc1Cl,-12,4.7*,5,1,7,0,2
C/C(C=Nn1c(-c2ccncc2)n[nH]c1=S)=C/c1ccccc1,7,·,·,·,·,·,·
CC1=C(C(=O)c2ccccc2)C(c2ccc(O)cc2)NC(=S)N1 (configuration not stated),9,5.4*,-2,-4,-1,0,1
BrC(/C=N/Nc1nc(N2CCOCC2)nc(N2CCOCC2)n1)=C/c1ccccc1,·,5.5*,·,-2,2,0,4
CC(=C/c1ccco1)/C=N/NC(=O)c1nnn(-c2nonc2N)c1CN(C)C,·,7.7*,7,-5,2,0,5.4*
Nc1ccc(-c2nc3ccc(N)cc3[nH]2)cc1,i,5.5*,1,-3,2,0,4
C=CCOc1cccc(/C=C\c2nc(O)c([N+](=O)[O-])c(=O)[nH]2)c1,14,4.8*,-14,-2,3,0,4
Cn1c2ccccc2c2cc(C=NNC(=O)c3cc(O)cc(O)c3)ccc21,-86,·,·,·,·,·,·
CCCC(=NNC(=O)CCC(=O)NCc1ccccc1)c1ccccc1,4,·,·,·,·,·,·
Oc1cccc(/C=N/Nc2cc(N3CCOCC3)nc(N3CCOCC3)n2)c1,·,4.9*,-2,-4,-8,0,6.2*
Cc1cccc(C)c1-n1cccc1/C=C1/C(=N)N2C(=NC1=O)SN=C2S(C)(=O)=O,4,7.4*,3,-8,0,0,5.8*
Cc1cccc(C(=O)Nc2ccc(C(=O)NN=Cc3ccc4c(c3)OCO4)cc2)c1,-26,·,·,·,·,·,·
Clc1ccc(CONC=Nc2ncnc3sccc23)c(Cl)c1,0,·,·,·,·,·,·
COc1ccc(C2C(C#N)=C(N)Oc3c2sc2nc(C)cc(C)c32)cc1 (configuration not stated),·,9.2*,2,-1,0,1,2
COc1ccc(N2Cc3ccccc3C2=NC(=O)Nc2ccccc2)cc1,-37,·,·,·,·,·,·
COc1ccc(C=NNC(=O)/C(=C\Nc2nccc(C)n2)NC(=O)c2ccccc2)cc1,3,·,·,·,·,·,·
CC(=NNS(=O)(=O)c1ccc(Br)cc1)c1ccncc1,0,·,·,·,·,·,·
Cc1ccsc1/C=N/Nc1nc2ccccc2[nH]1,·,4.8*,-1,-6,-7,0,3
COc1cc(/C=N/NC(=O)c2cc3ccccc3[nH]2)ccc1O,·,8.4*,-3,-1,0,0,5.9*
Nc1ccc(C(=O)NN=Cc2ccc(OC(=O)c3ccccc3Cl)cc2)cc1,3,·,·,·,·,·,·
SMILES,UCH37 DUB inh,MsrA inhibitor,Vif inh,bovine MsrA act,Glyco luc inh,aDG glyco up,MsrA conf
CN(C)/C(CN1CCN(C=O)CC1)=C1\N=C(c2ccccc2)OC1=O,20*,6.0*,-2,-6,0,0,5.3*
COc1ccccc1C=NNc1ccccc1[N+](=O)[O-],8,·,·,·,·,·,·
Cc1cccc2cc(C=NNC(=O)[C@H]3C[C@@H]3c3ccccc3)c(Cl)nc12,-12,·,·,·,·,·,·
COc1cc(C=N/N=C2/NC(=O)C(Cc3ccc(F)cc3)S2)ccc1O (configuration not stated),9,·,·,·,·,·,·
CCN(C(=O)COC(=O)c1cc([N+](=O)[O-])ccc1N1CCOCC1)c1ccccc1,7,9.8*,4,-1,-5,-1,5.5*
CCCCC(CC)C(=O)NCCc1ccc(S(N)(=O)=O)cc1 (configuration not stated),1,1,-4,-4,1,0,·
Cc1cc(C)nc(N=C(N)Nc2ccc(C)c([N+](=O)[O-])c2)n1,4,·,·,·,·,·,·
O=C(NN=Cc1ccc(OC(F)F)cc1)c1ccc(NS(=O)(=O)c2cccs2)cc1,6,5.5*,-4,-5,0,0,3
Cc1cccc(NC(=S)NC(=O)/C=C/c2ccco2)c1,3,25*,12,-5,22,0,1
CCOC(=O)c1cc(C(=O)OCC)c(=O)[nH]c1N1CCCCC1,11,7.5*,0,-5,0,0,3
Clc1ccc(-c2ccn[nH]2)cc1,-1,1,10,-3,1,0,·
C(=N\N1CCOCC1)/c1cn(-c2ccccc2)nc1-c1ccccc1,·,7.0*,-1,-4,1,0,0
CC(CC(=O)Nc1ccc(N(C)C)cc1)=NNC(=O)c1ccccc1O,-35,·,·,·,·,·,·
COc1ccc(C=NNC(=O)c2ccc(CSc3nc(C)cc(C)n3)cc2)c(OC)c1OC,3,·,·,·,·,·,·
CC(CC(=O)Nc1ccc([N+](=O)[O-])cc1)=NNC(=O)C1C2CCCCC21 (configuration not stated),5,·,·,·,·,·,·
COc1ccccc1/C=C/C=Nn1c(-c2ccco2)n[nH]c1=S,4,·,·,·,·,·,·
Cc1csc(=NN=C2CCCCC2)n1Cc1ccco1,5,·,·,·,·,·,·
COc1cccc(N2CCN(C(=O)c3ccc(=O)oc3)CC2C)c1 (configuration not stated),1,4.9*,-3,-8,0,0,4
O=C(Nc1cccc(C(=O)O)c1)/C(=C\C=C\c1ccccc1)NC(=O)c1ccccc1,12,8.4*,0,-5,2,0,5.5*
COc1ccc(Nc2nc3cc(C)ccc3cc2C#N)cc1,-4,8.7*,-4,-4,-1,0,6.9*
CCN(CC)c1ccc(C=Nc2cccc(S(=O)(=O)N3CCOCC3)c2)c(O)c1,8,5.8*,21,-5,3,0,5.2*
COc1cc(CCC(=O)Nc2ncc(C)s2)cc(OC)c1OC,5,1,2,-2,3,0,·
O=C(NN=C/C=C\c1ccco1)c1cccnc1,19,·,·,·,·,·,·
CCOc1ccc(/C=C(\C)C(=O)c2c(C)cc(C)[nH]c2=O)cc1,12,6.2*,-2,-4,-2,0,3
COc1ccc(C=C(C#N)C(=O)c2ccccc2)cc1,·,0,·,-3,·,0,·
COCC(=O)NN=Cc1ccc(Sc2nc3ccccc3s2)o1,6,·,·,·,·,·,·
CCOC(=O)/C(=C/C=C/c1ccccc1)NC(=O)c1ccccc1,·,5.6*,-2,-5,0,0,2
COc1ccc(C(=O)NN=Cc2sc(=O)n(Cc3cccc(C(=O)O)c3)c2Cl)cc1,12,·,·,·,·,·,·
Cc1cc2n(c(=O)c1C#N)CCCN2c1cccc(Cl)c1,-77,6.9*,11,-5,1,0,5.5*
